According to ChEMBL document CHEMBL1781919, “Synthesis and anticonvulsant properties of 1-(amino-N-arylmethanethio)-3-(1-substituted benzyl-2, 3-dioxoindolin-5-yl) urea derivatives” (Eur J Med Chem, 2011):
Activity calls are given as the source filed them. No cut-off for these calls is given here.

Legend:
[1] = Octanol-phosphate buffer partition coefficient, log P of the compound; type: physicochemical
Summary of the method: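 Octanol and phosphate buffer partition run at room temperature (29 °C). After separation, the phases are membrane-filtered and drug in the aqueous phase is measured by UV. PC = (Ct − Ca)/Ca, where Ct is total drug concentration and Ca is aqueous-phase concentration.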

Mus musculus [2] = assay: Anticonvulsant activity in mouse assessed as protection against subcutaneous pentylenetetrazole-induced seizures at 100 mg/kg, ip after 4 hrs; type: functional, organism-based; design: dose 100 mg/kg
Mus musculus [3] = assay: Neurotoxicity in mouse assessed as minimum motor impairment at 100 mg/kg, ip after 0.5 hrs by rotarod test; type: toxicity, organism-based; design: dose 100 mg/kg, route intraperitoneal; settings: in vivo
Summary of the method: (§1)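 Rotorod test for minimal motor impairment in mice given 30, 100 or 300 mg/kg i.p. at 0.01 mL/g, using sets of one, three and one animals, at 0.5 h and 4.0 h. Animals are observed at each dose and time. Score is N/F, the number showing toxicity over the number tested.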

Mus musculus [4] = assay: Neurotoxicity in mouse assessed as minimum motor impairment at 100 mg/kg, ip after 4 hrs by rotarod test; type: toxicity, organism-based; design: dose 100 mg/kg, route intraperitoneal; settings: in vivo; summary of the method: as §1
Mus musculus [5] = assay: Anticonvulsant activity in mouse assessed as protection against maximal electroshock-induced seizures at 100 mg/kg, ip after 0.5 hrs; type: functional, organism-based; design: dose 100 mg/kg
Summary of the method: (§2)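 Mouse Test 1: i.p. dosing at 0.01 mL/g. Sets of one, three and one animals receive 30, 100 and 300 mg/kg respectively, each tested at 0.5 h and 4.0 h. Score is N/F, the number of animals protected over the number tested. Screening performed by NINDS following the ADD program protocol.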

Mus musculus [6] = assay: Neurotoxicity in mouse assessed as minimum motor impairment at 30 mg/kg, ip after 4 hrs by rotarod test; type: toxicity, organism-based; design: dose 30 mg/kg, route intraperitoneal; settings: in vivo; summary of the method: as §1
Mus musculus [7] = assay: Anticonvulsant activity in mouse assessed as protection against maximal electroshock-induced seizures at 30 mg/kg, ip after 4 hrs; type: functional, organism-based; design: dose 30 mg/kg; summary of the method: as §2
Mus musculus [8] = assay: Anticonvulsant activity in mouse assessed as protection against maximal electroshock-induced seizures at 300 mg/kg, ip after 4 hrs; type: functional, organism-based; design: dose 300 mg/kg; summary of the method: as §2
Mus musculus [9] = assay: Neurotoxicity in mouse assessed as minimum motor impairment at 300 mg/kg, ip after 4 hrs by rotarod test; type: toxicity, organism-based; design: dose 300 mg/kg, route intraperitoneal; settings: in vivo; summary of the method: as §1
Mus musculus [10] = assay: Anticonvulsant activity in mouse assessed as protection against maximal electroshock-induced seizures at 30 mg/kg, ip after 0.5 hrs; type: functional, organism-based; design: dose 30 mg/kg; summary of the method: as §2
Mus musculus [11] = assay: Anticonvulsant activity in mouse assessed as protection against subcutaneous pentylenetetrazole-induced seizures at 100 mg/kg, ip after 0.5 hrs; type: functional, organism-based; design: dose 100 mg/kg
Mus musculus [12] = assay: Anticonvulsant activity in mouse assessed as protection against subcutaneous pentylenetetrazole-induced seizures at 300 mg/kg, ip after 4 hrs; type: functional, organism-based; design: dose 300 mg/kg
Mus musculus [13] = assay: Anticonvulsant activity in mouse assessed as protection against subcutaneous pentylenetetrazole-induced seizures at 30 mg/kg, ip after 4 hrs; type: functional, organism-based; design: dose 30 mg/kg
Mus musculus [14] = assay: Anticonvulsant activity in mouse assessed as protection against maximal electroshock-induced seizures at 100 mg/kg, ip after 4 hrs; type: functional, organism-based; design: dose 100 mg/kg; summary of the method: as §2
Mus musculus [15] = assay: Neurotoxicity in mouse assessed as minimum motor impairment at 30 mg/kg, ip after 0.5 hrs by rotarod test; type: toxicity, organism-based; design: dose 30 mg/kg, route intraperitoneal; settings: in vivo; summary of the method: as §1
Mus musculus [16] = assay: Anticonvulsant activity in mouse assessed as protection against subcutaneous pentylenetetrazole-induced seizures at 30 mg/kg, ip after 0.5 hrs; type: functional, organism-based; design: dose 30 mg/kg
Mus musculus [17] = assay: Anticonvulsant activity in mouse assessed as protection against maximal electroshock-induced seizures at 300 mg/kg, ip after 0.5 hrs; type: functional, organism-based; design: dose 300 mg/kg; summary of the method: as §2
Mus musculus [18] = assay: Neurotoxicity in mouse assessed as minimum motor impairment at 300 mg/kg, ip after 0.5 hrs by rotarod test; type: toxicity, organism-based; design: dose 300 mg/kg, route intraperitoneal; settings: in vivo; summary of the method: as §1
Mus musculus [19] = assay: Anticonvulsant activity in mouse assessed as protection against subcutaneous pentylenetetrazole-induced seizures at 300 mg/kg, ip after 0.5 hrs; type: functional, organism-based; design: dose 300 mg/kg

| Compound | logP [1] | Activity (Mus musculus [2]) | Activity (Mus musculus [3]) | Activity (Mus musculus [4]) | Activity (Mus musculus [5]) | Activity (Mus musculus [6]) | Activity (Mus musculus [7]) | Activity (Mus musculus [8]) | Activity (Mus musculus [9]) | Activity (Mus musculus [10]) | Activity (Mus musculus [11]) | Activity (Mus musculus [12]) | Activity (Mus musculus [13]) | Activity (Mus musculus [14]) | Activity (Mus musculus [15]) | Activity (Mus musculus [16]) | Activity (Mus musculus [17]) | Activity (Mus musculus [18]) | Activity (Mus musculus [19]) |
| --- | --- | --- | --- | --- | --- | --- | --- | --- | --- | --- | --- | --- | --- | --- | --- | --- | --- | --- | --- |
| O=C(NC(=S)Nc1ccccc1Cl)Nc1ccc2c(c1)C(=O)C(=O)N2Cc1ccccc1Cl | 3.98 | inactive | Non-toxic | Non-toxic | inactive | Non-toxic | inactive | inactive | Non-toxic | inactive | inactive | inactive | inactive | inactive | Non-toxic | inactive | inactive | Non-toxic | inactive |
| Cc1ccccc1NC(=S)NC(=O)Nc1ccc2c(c1)C(=O)C(=O)N2Cc1ccccc1Cl | 3.7 | inactive | Non-toxic | Non-toxic | inactive | Non-toxic | inactive | Active | Non-toxic | inactive | inactive | Active | inactive | inactive | Non-toxic | inactive | inactive | Non-toxic | inactive |
| COc1ccc(NC(=S)NC(=O)Nc2ccc3c(c2)C(=O)C(=O)N3Cc2ccccc2Cl)cc1 | 3.24 | inactive | Non-toxic | Non-toxic | inactive | Non-toxic | inactive | inactive | Non-toxic | inactive | inactive | inactive | inactive | inactive | Non-toxic | inactive | inactive | Non-toxic | inactive |
